Data published in ChEMBL document CHEMBL1933020, “A novel series of glucagon receptor antagonists with reduced molecular weight and lipophilicity” (Bioorg Med Chem Lett, 2012).
Values after ≈ are worked out from the molar mass of the structure shown.

Assays:
[1] = tested on: Rattus norvegicus; experiment: Antidiabetic activity in Wistar-Han rat assessed as reduction in glucagon-induced blood glucose excursion at 30 mg/kg, iv after 11 mins; type: functional; design: scale not given: the % may be the effect or the level left
In short: (§1)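 Wistar-Han rats received compound or vehicle i.v. at t = 0 (1, 10 or 30 mg/kg), then a 3 µg/kg i.v. glucagon bolus at 15 min. Blood glucose was sampled at 0, 10, 26, 32, 50 and 80 min, and compound plasma levels were measured. n = 6 rats per dose group.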

[2] = Plasma concentration in Wistar-Han rat at 1 mg/kg, iv after 11 mins; type: ADME, organism-based; design: dose 1 mg/kg, route intravenous; in short: as §1
[3] = Plasma concentration in Wistar-Han rat at 10 mg/kg, iv after 11 mins; type: ADME, organism-based; design: dose 10 mg/kg, route intravenous; in short: as §1
[4] = Plasma concentration in Wistar-Han rat at 30 mg/kg, iv after 11 mins; type: ADME, organism-based; design: dose 30 mg/kg, route intravenous; in short: as §1
[5] = target: Glucagon receptor (Homo sapiens, UniProt P47871); experiment: Displacement of [125I]Glucagon-Cex from human GCGR
Glucagon receptor, sequence (P47871 whole entry): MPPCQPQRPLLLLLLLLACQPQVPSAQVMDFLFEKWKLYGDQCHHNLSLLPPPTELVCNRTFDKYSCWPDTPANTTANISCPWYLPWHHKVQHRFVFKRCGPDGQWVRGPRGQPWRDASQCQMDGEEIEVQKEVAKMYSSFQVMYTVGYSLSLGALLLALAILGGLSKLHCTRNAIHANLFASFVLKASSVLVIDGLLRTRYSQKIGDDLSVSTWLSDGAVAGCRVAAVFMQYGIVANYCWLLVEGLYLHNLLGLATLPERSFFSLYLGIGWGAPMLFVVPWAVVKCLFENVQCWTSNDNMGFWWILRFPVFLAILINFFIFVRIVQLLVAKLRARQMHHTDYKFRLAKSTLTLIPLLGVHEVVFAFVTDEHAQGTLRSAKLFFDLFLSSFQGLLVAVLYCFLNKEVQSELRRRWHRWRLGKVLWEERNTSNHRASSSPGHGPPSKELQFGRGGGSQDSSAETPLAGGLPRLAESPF
In short: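 Displacement of [125I]glucagon-Cex from membranes containing the human glucagon receptor, run with 0.2% BSA. Values are geometric means of n ≥ 2 determinations.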

[6] = Lipophilicity, log D of the compound in octanol-phosphate buffer at pH 7.4; type: physicochemical; conditions: octanol/phosphate buffer, read-out: logD
In short: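 Shake-flask partition between octanol and buffer at pH 7.4.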

[7] = Permeability across low transporter-containing MDCK2 cells; type: ADME, cell-based, Canis lupus familiaris, MDCK-II; conditions: dog, MDCK; read-out: permeability
[8] = Kinetic solubility of the compound at pH 6.5; type: physicochemical; conditions: buffer, read-out: Kinetic_solubility
[9] = Apparent intrinsic clearance in rat liver microsomes; type: ADME, Microsome; conditions: read-out: CLH
[10] = target: Glucagon-like peptide 1 receptor (Homo sapiens, UniProt P43220); experiment: Displacement of [125I]GLP-1 from human GLP1R
Glucagon-like peptide 1 receptor, sequence (P43220 whole entry): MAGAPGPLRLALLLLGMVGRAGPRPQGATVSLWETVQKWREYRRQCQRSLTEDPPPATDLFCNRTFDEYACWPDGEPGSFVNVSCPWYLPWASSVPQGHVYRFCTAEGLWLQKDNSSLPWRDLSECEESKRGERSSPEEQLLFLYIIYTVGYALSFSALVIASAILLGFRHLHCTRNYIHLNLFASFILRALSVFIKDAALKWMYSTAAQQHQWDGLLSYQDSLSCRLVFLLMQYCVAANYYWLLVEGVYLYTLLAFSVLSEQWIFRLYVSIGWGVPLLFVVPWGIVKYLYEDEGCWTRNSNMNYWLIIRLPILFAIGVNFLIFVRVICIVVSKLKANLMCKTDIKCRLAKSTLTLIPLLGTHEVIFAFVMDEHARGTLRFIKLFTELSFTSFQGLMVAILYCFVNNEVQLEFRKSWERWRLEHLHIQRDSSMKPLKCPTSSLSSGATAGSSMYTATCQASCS
In short: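 Displacement of [125I]GLP-1 from membranes expressing the human GLP-1 receptor.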

[11] = target: T1, Gastric inhibitory polypeptide receptor (Homo sapiens, UniProt P48546); experiment: Displacement of [125I]GIP from human GIPR
T1 sequence (P48546 whole entry): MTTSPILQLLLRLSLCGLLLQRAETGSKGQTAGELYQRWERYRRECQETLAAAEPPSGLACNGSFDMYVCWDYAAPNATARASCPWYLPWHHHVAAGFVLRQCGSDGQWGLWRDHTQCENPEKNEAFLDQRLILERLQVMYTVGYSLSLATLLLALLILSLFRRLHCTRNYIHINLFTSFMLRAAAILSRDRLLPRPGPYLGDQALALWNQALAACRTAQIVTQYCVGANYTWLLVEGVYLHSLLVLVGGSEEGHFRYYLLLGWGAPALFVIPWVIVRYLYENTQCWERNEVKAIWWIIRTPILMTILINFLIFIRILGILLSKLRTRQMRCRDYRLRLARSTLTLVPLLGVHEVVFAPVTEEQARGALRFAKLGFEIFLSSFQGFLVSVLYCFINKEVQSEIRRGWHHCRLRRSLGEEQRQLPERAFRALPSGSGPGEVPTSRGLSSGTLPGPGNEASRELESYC

[12] = tested on: Rattus norvegicus; experiment: Half life in Wistar-Han rat at 1 mg/kg, iv and 5 mg/kg, po; type: ADME, organism-based; conditions: in vivo
In short: (§2)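 Wistar-Han rats were dosed at 1 mg/kg i.v. and 5 mg/kg p.o.; pharmacokinetic parameters were derived from the plasma profiles.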

[13] = tested on: Rattus norvegicus; experiment: Volume of distribution at steady state in Wistar-Han rat at 1 mg/kg, iv and 5 mg/kg, po; type: ADME, organism-based; conditions: in vivo; in short: as §2
[14] = tested on: Rattus norvegicus; experiment: Oral bioavailability in Wistar-Han rat at 5 mg/kg; type: ADME, organism-based; conditions: in vivo; in short: as §2
[15] = Cytotoxicity against human THLE cells after 72 hrs; type: cell-based; conditions: thle
In short: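 Transformed human liver epithelial (THLE) cells were exposed to compound for 72 h. Cytotoxicity was read as cellular ATP depletion and reported as the concentration predicted to kill 50% of cells.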

[16] = tested on: Rattus norvegicus; experiment: Antidiabetic activity in Wistar-Han rat assessed as reduction in glucagon-induced blood glucose excursion at 1 mg/kg, iv after 11 mins; type: functional; design: scale not given: the % may be the effect or the level left; in short: as §1
[17] = tested on: Rattus norvegicus; experiment: Antidiabetic activity in Wistar-Han rat assessed as reduction in glucagon-induced blood glucose excursion at 10 mg/kg, iv after 11 mins; type: functional; design: scale not given: the % may be the effect or the level left; in short: as §1
[18] = target: Glucagon receptor (Rattus norvegicus) (UniProt P30082); experiment: Antagonist activity at rat GCGR assessed as inhibition of glucagon-induced cAMP production

concentration at 11 min [2]: 300 ng/mL | concentration at 11 min [3]: 2280 ng/mL | concentration at 11 min [4]: 21000 ng/mL | Ki [5]: 9 nM | logD [6]: 2.27 | Papp [7]: 6.34 ×10⁻⁶ cm/s | solubility kinetic [8]: 320 µM (≈ 160 µg/mL) | CLint scaled [9]: < 25 mL/min/kg | Ki [10]: 3.34 µM | Ki [11]: 152 nM | t1/2 [12]: 24 min | Vdss [13]: 1.27 L/kg | F [14]: 2%
Structure (SMILES): O=C(O)CCNC(=O)c1ccc(C(Nc2cnn(-c3ccc(C(F)(F)F)cc3)c2)C2CCCC2)cc1 (single isomer, unassigned; (+))
Activity [1]: 24% | IC50 [15]: 235 µM | Activity [16]: 12% | Activity [17]: 20% | Kb [18]: 2.34 µM
